Measurements taken from ChEMBL document CHEMBL3272196, “Synthesis and biological action of two glucocorticoid alkylating agents” (J Med Chem, 1977).
Activity calls are given as the source filed them. The calls are words filed in the database; no cut-off is given here.

Legend:
L929 [1] = assay: Growth inhibition of mouse L929 cells after 6 days; assay type: functional, cell-based
In short: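 L929 mouse fibroblasts in monolayer in Joklik medium, steroids added in DMSO (0.1% of medium volume) early in growth. Cells harvested and counted 6 days later. Mean of three replicate cultures, expressed as percent of vehicle-control growth.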

L929 [2] = assay: Growth inhibition of mouse L929 cells at 3 x 10^-7 M preincubated for 48 hrs followed by compound washout; assay type: functional, cell-based
In short: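 L929 monolayers (15 mL) dosed day 1, 18 h after seeding, at 3×10⁻⁷ M final, vehicle DMSO. Day 3 medium changed, half switched to steroid-free medium. Medium renewed every other day, cells per bottle counted. Mean and standard error of three replicate cultures.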

[3] = Alkylating activity of the compound assessed as alkylation of 4-(p-nitrobenzyl)pyridine after 20 mins by colorimetric analysis; assay type: physicochemical
In short: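 Test agent at 10⁻⁴ M in 1% Me₂SO in water; 3 mL aliquots heated 20 min in boiling water bath with 4-(p-nitrobenzyl)pyridine in acetate buffer pH 4.0. Purple adduct developed with 5.0 N NaOH, extracted into ethyl acetate, A540 read exactly 6 min after base. Value read off mechlorethamine standard curve, expressed relative to mechlorethamine.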

[4] = Alkylating activity of the compound assessed as alkylation of 4-(p-nitrobenzyl)pyridine at 10^-4 M after 20 mins by colorimetric analysis; assay type: physicochemical; conditions: 100 µM
Glucocorticoid receptor [5] = target: T1, Glucocorticoid receptor (Mus musculus, UniProt P06537); assay: Displacement of 2 x 10^-8 M of [1,2,3-3H]-triamcinolone acetonide from glucocorticoid receptor in soluble fraction of mouse L929 cells after 20 hrs; assay type: cell-based; conditions: read-out: Kd(app)
T1 sequence (P06537 whole entry): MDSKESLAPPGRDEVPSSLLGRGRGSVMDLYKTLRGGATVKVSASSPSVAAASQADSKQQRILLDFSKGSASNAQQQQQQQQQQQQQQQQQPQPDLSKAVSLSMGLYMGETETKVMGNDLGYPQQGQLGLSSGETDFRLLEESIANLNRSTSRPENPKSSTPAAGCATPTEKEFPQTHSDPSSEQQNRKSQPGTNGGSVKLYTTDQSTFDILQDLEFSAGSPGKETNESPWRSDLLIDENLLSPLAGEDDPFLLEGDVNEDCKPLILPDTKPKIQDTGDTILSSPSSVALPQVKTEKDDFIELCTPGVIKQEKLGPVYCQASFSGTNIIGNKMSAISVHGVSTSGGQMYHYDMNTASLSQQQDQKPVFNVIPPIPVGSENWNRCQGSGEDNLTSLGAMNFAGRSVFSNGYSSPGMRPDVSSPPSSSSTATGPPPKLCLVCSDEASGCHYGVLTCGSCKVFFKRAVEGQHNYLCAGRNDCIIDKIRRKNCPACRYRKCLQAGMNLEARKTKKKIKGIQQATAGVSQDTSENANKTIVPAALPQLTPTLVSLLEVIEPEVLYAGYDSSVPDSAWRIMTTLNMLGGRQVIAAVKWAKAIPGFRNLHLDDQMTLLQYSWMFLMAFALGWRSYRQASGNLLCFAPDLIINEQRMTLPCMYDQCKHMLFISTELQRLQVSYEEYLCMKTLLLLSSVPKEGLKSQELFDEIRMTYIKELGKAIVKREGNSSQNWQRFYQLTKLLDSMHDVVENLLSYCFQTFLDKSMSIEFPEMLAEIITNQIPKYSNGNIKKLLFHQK

[6] = Alkylating activity of the compound assessed as alkylation of 4-(p-nitrobenzyl)pyridine at 10^-4 M after 20 mins by colorimetric analysis relative to mechlorethamine; assay type: physicochemical; conditions: 100 µM
[7] = target: T2, Glucocorticoid receptor (Mus musculus) (UniProt P06537); assay: (§1) Displacement of 1 x 10^-8 M of [1,2,3-3H]-triamcinolone acetonide from glucocorticoid receptor in soluble fraction of mouse L929 cells after 20 hrs; assay type: cell-based
T2 sequence (whole entry): T1 sequence (P06537 whole entry)

[8] = target: T2, Glucocorticoid receptor (Mus musculus); assay: Displacement of [1,2,3-3H]-triamcinolone acetonide from glucocorticoid receptor in soluble fraction of mouse L929 cells at 10^-6 M preincubated for 4 hrs followed by [3H]-triamcinolone acetonide addition measured after 18 hrs by double reciprocal plot analysis; assay type: cell-based
In short: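 L929 100 000g supernatant preincubated 4 h on ice with vehicle, 10⁻⁶ M agent or 10⁻⁷ M cortisol. Varied [3H]triamcinolone acetonide then added, incubation continued 18 h. Bound counted after Sephadex G-25 separation; nonspecific (3×10⁻⁵ M dexamethasone) subtracted. Specific binding plotted against free ligand and in double-reciprocal form.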

Estrogen receptor = target: T3, Estrogen receptor (Rattus norvegicus, UniProt P06211); assay: Displacement of radiolabeled estradiol from estradiol receptor in rat uterine cytosol; design: species or system Uterus
T3 sequence (P06211 whole entry): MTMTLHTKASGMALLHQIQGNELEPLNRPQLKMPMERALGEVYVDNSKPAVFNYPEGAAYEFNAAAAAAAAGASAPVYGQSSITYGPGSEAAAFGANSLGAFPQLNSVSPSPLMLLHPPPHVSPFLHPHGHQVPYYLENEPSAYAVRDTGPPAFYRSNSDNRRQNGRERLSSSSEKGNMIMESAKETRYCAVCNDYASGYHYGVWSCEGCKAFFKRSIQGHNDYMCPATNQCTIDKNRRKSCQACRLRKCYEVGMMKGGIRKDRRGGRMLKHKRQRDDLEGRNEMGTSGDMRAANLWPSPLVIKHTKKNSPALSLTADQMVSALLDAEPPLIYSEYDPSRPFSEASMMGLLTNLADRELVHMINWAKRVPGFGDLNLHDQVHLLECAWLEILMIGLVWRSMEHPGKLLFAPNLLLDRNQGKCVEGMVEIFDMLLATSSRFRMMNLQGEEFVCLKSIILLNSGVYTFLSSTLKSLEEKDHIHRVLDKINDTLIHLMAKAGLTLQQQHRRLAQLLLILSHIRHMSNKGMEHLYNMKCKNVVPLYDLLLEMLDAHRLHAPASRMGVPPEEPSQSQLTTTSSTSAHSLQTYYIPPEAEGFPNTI

Glucocorticoid receptor [9] = target: T1, Glucocorticoid receptor; assay: as §1; assay type: cell-based

CC1(C)O[C@@H]2C[C@H]3[C@@H]4CCC5=CC(=O)C=C[C@]5(C)[C@@]4(F)[C@@H](O)C[C@]3(C)[C@]2(C(=O)CO)O1 [TRIAMCINOLONE ACETONIDE]
growth inhibition (GI) (L929 [1]): Active
growth inhibition (GI) (L929 [2]): inactive
Activity [3]: Not Active

CC1(C)O[C@@H]2C[C@H]3[C@@H]4CCC5=CC(=O)C=C[C@]5(C)[C@@]4(F)[C@@H](O)C[C@]3(C)[C@]2(C(=O)COC(=O)N(CCCl)CCCl)O1
growth inhibition (GI) (L929 [1]): Active
growth inhibition (GI) (L929 [2]): inactive
Activity [4]: Active
Kd (Glucocorticoid receptor [5]): 7.5 nM
Activity [6]: 20%

C[C@]1(c2ccccc2)O[C@@H]2C[C@H]3[C@@H]4CCC5=CC(=O)C=C[C@]5(C)[C@@]4(F)[C@@H](O)C[C@]3(C)[C@]2(C(=O)CO)O1
inhibition [7]: Active

C[C@]12CCC(=O)C=C1CC[C@@H]1[C@@H]2[C@@H](O)C[C@@]2(C)[C@H]1CC[C@]2(O)C(=O)COP(=O)(O)O
inhibition [7]: inactive

C[C@]12CCC(=O)C=C1CC[C@@H]1[C@@H]2[C@@H](O)C[C@@]2(C)[C@H]1CC[C@]2(O)C(=O)CO [HYDROCORTISONE]
growth inhibition (GI) (L929 [1]): Active
Activity [3]: Not Active

C[C@]12CCC(=O)C=C1CC[C@@H]1[C@@H]2[C@@H](O)C[C@@]2(C)[C@H]1CC[C@]2(O)C(=O)COC(=O)N(CCCl)CCCl
inhibition [8]: inactive
growth inhibition (GI) (L929 [1]): Active
Activity [4]: Active
Kd (Glucocorticoid receptor [5]): 430 nM
Activity [6]: 20%

C[C@]12CC[C@@H]3c4ccc(OC(=O)Cc5ccc(N(CCCl)CCCl)cc5)cc4CC[C@H]3[C@@H]1CC[C@@H]2OC(=O)Cc1ccc(N(CCCl)CCCl)cc1 [ESTRADIOL MUSTARD]
Kd (Estrogen receptor): 3000 nM

C[C@]12CCC(=O)C=C1CC[C@@H]1[C@@H]2[C@@H](O)C[C@@]2(C)[C@H]1CC[C@]2(O)C(=O)COC(=O)CCC(=O)O [HYDROCORTISONE HEMISUCCINATE ANHYDROUS]
Kd (Glucocorticoid receptor [9]): 190 nM
